Results published in ChEMBL document CHEMBL1157579, “Discovery of potent sulfonamide P4-capped ketoamide second generation inhibitors of hepatitis C virus NS3 serine protease with favorable pharmacokinetic profiles in preclinical species” (Bioorg Med Chem, 2010).

Columns and labels:
[1] = Inhibition of HCV NS4A-tethered single chain NS3 serine protease assessed as Ac-DTEDVVP(Nva)- O-PAP substrate hydrolysis by spectrophotometric assay; design: species or system Hepacivirus hominis
Summary of the method: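 Ki* reported for a single P1 diastereomer, within twofold at 95% confidence limit.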

Hepatitis C virus = experiment: Antiviral activity against Hepatitis C virus genotype 1 by replicon assay; assay type: functional, organism-based, Hepacivirus hominis
[2] = Selectivity index, ratio of Ki for HNE to Ki for NS4A-tethered single chain NS3 serine protease
Summary of the method: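 Compounds tested against human neutrophil elastase as a counter-protease; selectivity expressed as HNE Ki divided by HCV NS3 protease Ki.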

[3] = AUC (0 to 6 hrs) in rat at 10 mg/kg, po; assay type: ADME, organism-based; design: time < 6 hr, dose 10 mg/kg, route oral; conditions: plasma
[4] = AUC (0 to 6 hrs) in dog at 2 mg/kg, po; assay type: ADME, organism-based, Canis lupus familiaris; design: time < 6 hr, dose 2 mg/kg, route oral; conditions: plasma
[5] = AUC (0 to 6 hrs) in monkey at 10 mg/kg, po; assay type: ADME, organism-based, Macaca mulatta; design: time < 6 hr, dose 10 mg/kg, route oral; conditions: rhesus monkey, plasma
[6] = AUC (0 to 6 hrs) in dog at 3 mg/kg, po; assay type: ADME, organism-based, Canis lupus familiaris; design: time < 6 hr, dose 3 mg/kg, route oral; conditions: plasma

Row | Ki [1] [nM] | EC90 (Hepatitis C virus) [nM] | Ratio Ki [2] | AUC(0-t) at 6 h [3] [µM·h] | AUC(0-t) at 6 h [4] [µM·h] | AUC(0-t) at 6 h [5] [µM·h] | AUC(0-t) at 6 h [6] [µM·h] | Compound
1 | 15 | 300 | 58 |  |  |  |  | CCC[C@H](NC(=O)[C@@H]1[C@@H]2[C@H](CN1C(=O)[C@@H](NC(=O)NC1(CS(=O)(=O)NC)CCCCC1)C(C)(C)C)C2(C)C)C(=O)C(=O)NC1CC1
2 | 8 | 45 | 135 | 0.3 | 0.3 |  |  | CCC[C@H](NC(=O)[C@@H]1[C@@H]2[C@H](CN1C(=O)[C@@H](NC(=O)NC1(CS(=O)(=O)N3CCOCC3)CCCCC1)C(C)(C)C)C2(C)C)C(=O)C(=O)NC1CC1
3 | 9 | 135 |  |  |  |  |  | CCC[C@H](NC(=O)[C@@H]1[C@@H]2[C@H](CN1C(=O)[C@@H](NC(=O)NC1(CS(=O)(=O)N(C)CC3CC3)CCCCC1)C(C)(C)C)C2(C)C)C(=O)C(=O)NC1CC1
4 | 4 | 20 | 340 | 0.1 |  |  |  | CCC[C@H](NC(=O)[C@@H]1[C@@H]2[C@H](CN1C(=O)[C@@H](NC(=O)NC1(C3CCN(C4CC4)S3(=O)=O)CCCCC1)C(C)(C)C)C2(C)C)C(=O)C(=O)NC1CC1 (single isomer, unassigned)
5 | 2 | 85 |  | 0.6 | 0.1 |  |  | CCC[C@H](NC(=O)C1[C@@H]2[C@H](CN1C(=O)[C@@H](NC(=O)NC1([C@@H](C)S(=O)(=O)N(C)C)CCCCC1)C(C)(C)C)C2(C)C)C(=O)C(=O)NC1CC1 (stereo partly drawn)
6 | 4 | 55 | 20 |  | 0.1 |  |  | C#CCCC(NC(=O)[C@@H]1[C@@H]2[C@H](CN1C(=O)[C@@H](NC(=O)N[C@H](C(=O)C1CC1)C1CCCCC1)C(C)(C)C)C2(C)C)C(=O)C(=O)NC1CC1 (stereo partly drawn)
7 | 6 | 55 | 82 | 0.6 | 6.1 | 0.1 |  | CCC[C@H](NC(=O)[C@@H]1[C@@H]2[C@H](CN1C(=O)[C@@H](NC(=O)NC1(CS(=O)(=O)N(C)C)CCCCC1)C(C)(C)C)C2(C)C)C(=O)C(=O)NC1CC1
8 | 2.8 | 45 |  | 0.1 | 0.2 |  |  | CCC[C@H](NC(=O)[C@@H]1[C@@H]2[C@H](CN1C(=O)[C@@H](NC(=O)NC1(CS(=O)(=O)N(C)C(C)(C)CF)CCCCC1)C(C)(C)C)C2(C)C)C(=O)C(=O)NC1CC1
9 | 5 | 65 | 131 | 1 | 7.9 |  |  | CCC[C@H](NC(=O)[C@@H]1[C@@H]2[C@H](CN1C(=O)[C@@H](NC(=O)NC1(CS(=O)(=O)N(CC)C3CC3)CCCCC1)C(C)(C)C)C2(C)C)C(=O)C(=O)NC1CC1
10 | 8 | 55 | 36 | 0.6 | 0.2 |  |  | CCC[C@H](NC(=O)[C@@H]1[C@@H]2[C@H](CN1C(=O)[C@@H](NC(=O)NC1(CS(=O)(=O)N(C)C(C)(C)C)CCCCC1)C(C)(C)C)C2(C)C)C(=O)C(=O)NC1CC1
11 | 22 |  |  |  |  |  |  | CCC[C@H](NC(=O)[C@@H]1[C@@H]2[C@H](CN1C(=O)[C@@H](NC(=O)NC1([C@H](C)S(=O)(=O)N(C)C)CCCCC1)C(C)(C)C)C2(C)C)C(=O)C(=O)NC1CC1
12 | 7 | 90 |  | 0.3 | 0.2 |  |  | CCC[C@H](NC(=O)[C@@H]1[C@@H]2[C@H](CN1C(=O)[C@@H](NC(=O)NC1(CS(=O)(=O)N(C)C3CCC3)CCCCC1)C(C)(C)C)C2(C)C)C(=O)C(=O)NC1CC1
13 | 8 | 55 | 82 | 1.8 | 6.9 | 3.3 |  | CCC[C@H](NC(=O)[C@@H]1[C@@H]2[C@H](CN1C(=O)[C@@H](NC(=O)NC1(CS(=O)(=O)N(C)C3CC3)CCCCC1)C(C)(C)C)C2(C)C)C(=O)C(=O)NC1CC1
14 | 7 | 70 | 97 | 0.9 | 0.2 |  |  | CCC[C@H](NC(=O)[C@@H]1[C@@H]2[C@H](CN1C(=O)[C@@H](NC(=O)NC1(CS(=O)(=O)N(C)C(C)C)CCCCC1)C(C)(C)C)C2(C)C)C(=O)C(=O)NC1CC1
15 | 11 | 105 | 959 |  |  |  |  | CCCC[C@H](NC(=O)[C@@H]1[C@@H]2[C@H](CN1C(=O)[C@@H](NC(=O)NC1(CS(=O)(=O)N(C)C3CC3)CCCCC1)C(C)(C)C)C2(C)C)C(=O)C(=O)NC1CC1
16 | 6 | 75 | 2480 | 0.9 | 4 | 5.4 |  | CN(C1CC1)S(=O)(=O)CC1(NC(=O)N[C@H](C(=O)N2CC3C([C@H]2C(=O)N[C@@H](CCC2CC2)C(=O)C(=O)NC2CC2)C3(C)C)C(C)(C)C)CCCCC1 (single isomer, unassigned)
17 | 9 | 65 | 64 | 1.5 | 0.5 | 0.1 |  | CCC[C@H](NC(=O)[C@@H]1[C@@H]2[C@H](CN1C(=O)[C@@H](NC(=O)NC1(CS(=O)(=O)N(C)CC)CCCCC1)C(C)(C)C)C2(C)C)C(=O)C(=O)NC1CC1
18 | 15 | 60 | 113 | 2.2 | 1.4 |  |  | CN(C1CC1)S(=O)(=O)CC1(NC(=O)N[C@H](C(=O)N2C[C@H]3[C@@H]([C@H]2C(=O)N[C@@H](CC2CC2)C(=O)C(=O)NC2CC2)C3(C)C)C(C)(C)C)CCCCC1
19 | 49 | 20 | 55 |  |  | 0.05 |  | CC(C)(C)[C@H](NC(=O)NC1(C(=O)OCc2ccccc2)CCCCC1)C(=O)N1C[C@H]2[C@@H]([C@H]1C(=O)NC(CC1CC1)C(=O)C(N)=O)C2(C)C (stereo partly drawn)
20 | 14 |  |  | 0.1 |  | 0.3 | 3.1 | CC(C)(C)NC(=O)N[C@H](C(=O)N1C[C@H]2[C@@H]([C@H]1C(=O)NC(CC1CCC1)C(=O)C(N)=O)C2(C)C)C(C)(C)C (stereo partly drawn) [BOCEPREVIR]
21 | 7 | 80 |  | 0.8 | 0.8 |  |  | CCC[C@H](NC(=O)[C@@H]1[C@@H]2[C@H](CN1C(=O)[C@@H](NC(=O)NC1(CS(=O)(=O)N3CCC3)CCCCC1)C(C)(C)C)C2(C)C)C(=O)C(=O)NC1CC1
22 | 6 | 100 |  | 1.7 | 0.5 |  |  | CCC[C@H](NC(=O)[C@@H]1[C@@H]2[C@H](CN1C(=O)[C@@H](NC(=O)NC1(CS(=O)(=O)N(C(C)C)C3CC3)CCCCC1)C(C)(C)C)C2(C)C)C(=O)C(=O)NC1CC1
23 | 4 | 20 | 340 | 0.1 |  |  |  | CCC[C@H](NC(=O)[C@@H]1[C@@H]2[C@H](CN1C(=O)[C@@H](NC(=O)NC1([C@@H]3CCN(C)S3(=O)=O)CCCCC1)C(C)(C)C)C2(C)C)C(=O)C(=O)NC1CC1
